Screening results deposited in PubChem by several laboratories.
The list is not random: actives were taken first. Their share in the collection is about 2.7%.
NadD inh: blocks S. aureus nicotinate mononucleotide adenylyltransferase | purified NadD enzyme, colorimetric absorbance read-out | inhibition, % at 20 µM | hit rate 0.78% among 360,000; in the data active = inhibition above about 26%
CSN inh: blocks human CSN-mediated cullin deneddylation; hit rate 0.38% among 360,000; Purified CSN, SCF-Nedd8-OG deneddylation, fluorescence polarization; inhibition, % at 12.5 µM; Q92905;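 active = pattern-corrected inhibition above about 35%, with an unprinted fluorescence ratio check between 0.5 and 1.5, limit read from the data, passing the limit was not always enough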
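Detection – fluorescence polarization · System – HEK293T-derived human Csn5 enzyme · Controls – substrate-only high control, full reaction low control · Timing – 90 min, room temperature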
Rpn11 block: Rpn11 (human) deubiquitinase inhibition; human 26S proteasome, Ub4-pepOG fluorescence polarization; 20S core pre-blocked with epoxomicin; inhibition, % at 20 µM; hit rate 0.59% among 360,000; AID 588493;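 active = inhibition at 20 µM, scaled to each plate's controls, above about 33%, limit read from the data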
HNF4A DNA FP: change in binding of human HNF4 alpha to DNA; P41235; HNF4a-FITC DNA binding, fluorescence polarization, 1 h; activity change, % at 10 µM; hit rate 0.3% among 360,000; AID 1224865; in the data active = activity change above about 30%, passing the limit was not always enough
Target sequence (P41235 whole entry, looked up): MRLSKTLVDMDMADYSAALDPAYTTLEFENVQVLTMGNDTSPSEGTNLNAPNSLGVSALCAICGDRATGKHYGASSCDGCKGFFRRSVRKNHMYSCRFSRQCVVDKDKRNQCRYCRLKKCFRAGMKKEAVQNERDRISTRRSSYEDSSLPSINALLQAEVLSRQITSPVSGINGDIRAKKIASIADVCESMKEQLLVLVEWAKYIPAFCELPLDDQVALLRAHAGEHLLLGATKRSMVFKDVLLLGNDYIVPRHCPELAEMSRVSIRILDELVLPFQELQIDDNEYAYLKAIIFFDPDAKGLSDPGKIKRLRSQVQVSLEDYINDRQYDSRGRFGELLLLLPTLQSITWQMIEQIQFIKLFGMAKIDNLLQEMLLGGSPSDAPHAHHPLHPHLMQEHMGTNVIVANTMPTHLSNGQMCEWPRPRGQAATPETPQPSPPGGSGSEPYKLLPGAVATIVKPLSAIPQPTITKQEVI
PP1 inh: blocks human PP1-alpha phosphatase, a PP5 counter-screen | P62136 | hit rate 0.9% among 320,000 | purified PP1alpha, OMFP fluorescence | inhibition, % at 6.7 µM | AID 2235;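 active = inhibition above the mean inhibition of all tested compounds plus 3 SD, computed separately for each screening campaign, cut at about 15% in these data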
TPT1 inhibitor: inhibitors of Candida albicans tRNA 2'-phosphotransferase TPT1; AID 1962; hit rate 0.81% among 300,000; recombinant caTPT1, FP RNA substrate dephosphorylation; inhibition, % at 5 µM;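 active = inhibition above the mean of all tested compounds plus 3 SD, set per screening campaign, cut at about 24% in these data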
TPT1 inh confirm: TPT1 (C. albicans) inhibition, confirmation; AID 2149; recombinant caTPT1, fluorescence polarization, RNase T1 coupled; shares compounds with TPT1 inhibitor; hit rate 74% among 2,400; inhibition, % at 5 µM;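 active = inhibition above the primary screen limit, the mean inhibition of all tested compounds plus 3 SD, cut at about 25% in these data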
RNase T1 counter: counter-screen for TPT1 inhibitors: inhibitors of Aspergillus oryzae RNase T1; shares compounds with TPT1 inhibitor; RNase T1 cleavage, fluorescence polarization, 1536-well; inhibition, % at 5 µM; hit rate 83% among 2,400; AID 2153;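 active = inhibition above the solvent-only control well mean plus 3 SD, limit set per screening run, cut at about 23% in these data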;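 also: inhibitors block cleavage so intact labeled substrate keeps polarization high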
Target sequence (P00651 whole entry, looked up): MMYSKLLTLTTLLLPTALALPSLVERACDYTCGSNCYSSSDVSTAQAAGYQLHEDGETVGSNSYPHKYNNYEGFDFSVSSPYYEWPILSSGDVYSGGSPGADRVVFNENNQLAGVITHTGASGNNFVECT
Each line names hits and unclear results; the compound was inactive in the other large screens (follow-up assays come after a bar, where shown).

Cc1cc(C(=O)N2CCC2(C)C(=O)Nc2cc(C(C)(C)C)nn2C)nn1C (centres undefined)	none (no result: PP1 inh, TPT1 inhibitor)
CCOC(=O)c1c(N)sc2c1CCN(CCc1ccccc1)C2	TPT1 inhibitor 28 (not shown: Rpn11 block) | TPT1 inh confirm inactive | RNase T1 counter 24
N#C/C(=C/c1ccc(N2CCCCC2)o1)c1cccc(F)c1	TPT1 inhibitor 134 (not shown: Rpn11 block) | TPT1 inh confirm 178 | RNase T1 counter 166
CC1(C)CC(=O)C(C=Nc2cc(C(=O)c3ccccc3)ccc2N)=C(O)C1	TPT1 inhibitor 27.5 (not shown: Rpn11 block) | TPT1 inh confirm inactive | RNase T1 counter inactive
CCN1/C(=C/c2ccc3cc(C)ccc3[n+]2CC)Sc2ccc3sccc3c21	NadD inh 44, CSN inh 162, Rpn11 block 147, TPT1 inhibitor 33 | TPT1 inh confirm 63 | RNase T1 counter 66
CC(=O)C1=C(O)CC(C)(C)CC1=NCc1nc2ccccc2[nH]1	none
COC(=O)c1ccccc1CSc1nsc(/C=C/N(C)C)c1C#N	HNF4A DNA FP 55, TPT1 inhibitor 92 (not shown: Rpn11 block) | TPT1 inh confirm 35 | RNase T1 counter 48
CN1CCc2c(sc3nc(SCC(=O)N4CCCCC4)n(-c4ccccc4)c(=O)c23)C1	none
O=C(Nc1ccc(F)cc1Cl)c1ccc2c(=O)n3c(nc2c1)CCC3	none
CCC1(c2ccc(Cl)cc2)NC(=O)N(CC(=O)N2CCN(C(=O)c3ccco3)CC2)C1=O (centres undefined)	none (no result: PP1 inh, TPT1 inhibitor)
CC(C)(C)c1ccc(C(=O)NCCC(=O)NCc2cccs2)cc1	none
COc1ccc(C2NC3=C(CCCC3)C(C#N)(C#N)C2(C#N)C#N)cc1 (centres undefined)	TPT1 inhibitor 33 (no result: NadD inh, CSN inh, Rpn11 block, HNF4A DNA FP) | TPT1 inh confirm 34 | RNase T1 counter 47
Cn1cc(/C=N\NC(=O)C2COc3ccccc3O2)c2ccccc21 (centres undefined)	none (no result: NadD inh, CSN inh, Rpn11 block, HNF4A DNA FP)
c1ccc(-c2ccncn2)cc1	none (no result: PP1 inh, TPT1 inhibitor)
COc1ccc(N(C)C(=O)C2CCN(S(=O)(=O)c3cccc4nonc34)CC2)c(OC)c1	none
CCOc1cc(/C=C2\CCC/C(=C\c3cc(Cl)c(O)c(OCC)c3)C2=O)cc(Cl)c1O	NadD inh 46
COc1cc(/C=C(\C#N)c2nc3c(s2)CCCC3)ccc1O	TPT1 inhibitor 146 (no result: NadD inh, CSN inh, Rpn11 block, HNF4A DNA FP) | TPT1 inh confirm 168 | RNase T1 counter 152
COc1cc2c(cc1OC)CN(C(=O)CCNS(=O)(=O)c1ccccc1F)CC2	none
O=C(NCc1ccccc1)C1CC(=O)N(c2ccc(OCC(=O)N3CCOCC3)cc2)C1 (centres undefined)	none
O=C(Nc1nc2ccsc2c(=O)s1)c1ccc(F)cc1Cl	none
C=CCN1C(=O)CS/C1=C(\C#N)S(=O)(=O)c1ccc(C)cc1	TPT1 inhibitor 74 | TPT1 inh confirm inactive | RNase T1 counter inactive
CN1CCc2c(sc3nc(SCC(N)=O)n(-c4ccccc4)c(=O)c23)C1	TPT1 inhibitor 45 | TPT1 inh confirm 104 | RNase T1 counter 109
O=S(c1cc(Cl)cc(Cl)c1O)c1cc(Cl)cc(Cl)c1O	none (no result: Rpn11 block, PP1 inh, TPT1 inhibitor)
CN(C)C(=O)c1cccc(-c2cnc3cccnn23)c1	none (no result: PP1 inh, TPT1 inhibitor)
O=c1cc(C(F)(F)F)nc(-n2[nH]c3c(c2=O)CCCC3)[nH]1	TPT1 inhibitor 33 | TPT1 inh confirm inactive | RNase T1 counter 28
COc1cc([N+](=O)[O-])ccc1N/C=C/C(=O)c1cccs1	TPT1 inhibitor 167 (not shown: Rpn11 block) | TPT1 inh confirm 143 | RNase T1 counter 136
CCOC(=O)C(C)Sc1nc(=O)n2cccc(C)c2n1 (centres undefined)	none
CCc1nc2c(OCc3ccc(OC(F)F)cc3)cccn2c1N(C)C(=O)c1ccco1	none (no result: PP1 inh, TPT1 inhibitor)
COc1ccc(Cl)cc1NC(=S)NCCO	HNF4A DNA FP 56.8
COc1ccc(C)c2sc(=NC(=O)c3cccc(N4C(=O)CCC4=O)c3)n(C)c12	TPT1 inhibitor 38 | TPT1 inh confirm inactive | RNase T1 counter inactive
O=C(NCC1CCOCC1)C1CCC(=O)N(Cc2cccc(C(F)(F)F)c2)C1 (centres undefined)	none
COc1cccc(-c2nc(N3CCCCC3)c3ccccc3n2)c1O	none
CC1=Nc2ccc3ccccc3c2C1(C)C	CSN inh 35, TPT1 inhibitor 85 (not shown: Rpn11 block) | TPT1 inh confirm 44 | RNase T1 counter 55
CCOc1ccccc1NC(=O)c1ccc(OCC)c([N+](=O)[O-])c1	none
COc1ccc(NC(=O)N2C3CCCC2CC(NC(=O)c2ccccc2)C3)cc1 (centres undefined)	none
COc1cc(/C=C2\SC(=O)N(CC(=O)Nc3ccccc3F)C2=O)cc(Cl)c1O	TPT1 inhibitor 67.3 | TPT1 inh confirm 81.2 | RNase T1 counter 67.7
CC(=O)C[C@H](O)CC(=O)[C@H]1OC(=O)CC/C=C\Cc2ccccc21	none (no result: TPT1 inhibitor)
COc1ccc(N=Cc2cc3c(cc2O)OC(N)=C(C#N)C3c2ccccc2)cc1 (centres undefined)	HNF4A DNA FP 66, TPT1 inhibitor 55 (not shown: Rpn11 block) | TPT1 inh confirm 78 | RNase T1 counter 88
Oc1ccc(/C=N/Nc2nc(-c3cccnc3)nc3ccccc23)c(O)c1	NadD inh 39, HNF4A DNA FP 36, TPT1 inhibitor 46 (not shown: Rpn11 block) | TPT1 inh confirm 59 | RNase T1 counter 69
CCOC(=O)C1=C(CSc2nc3ccccc3s2)NC(=O)NC1c1ccc(OC)cc1 (centres undefined)	none
CCN(CC)c1ccc2c(C)c(Cl)c(=O)oc2c1	none
CN1CCC/C1=C/C=C1\SC(=S)NC1=O	TPT1 inhibitor 146 (not shown: Rpn11 block) | TPT1 inh confirm 154 | RNase T1 counter 140
CC1(C(=O)Nc2cnc3ccccc3c2)CCN1C(=O)CCc1ccccc1 (centres undefined)	none (no result: PP1 inh, TPT1 inhibitor)
O=C(CNC(=O)OCc1ccccc1)OC(c1ccccc1)c1ccccc1	none (no result: PP1 inh, TPT1 inhibitor)
Fc1ccc(Nc2cccc3nccnc23)cc1	none
Cc1cnc(C(=O)OC(C)C(=O)Nc2ccccc2-c2ccccc2)cn1 (centres undefined)	none
CCCCC(CCCC)=N/N=C/c1c(O)n(CC)c2cc(C3=NNC(=O)CC3)ccc12	TPT1 inhibitor 34 (not shown: Rpn11 block) | TPT1 inh confirm inactive | RNase T1 counter 22
CC(C)NC(=O)/C(C#N)=C/c1ccc(N(C)C)o1	TPT1 inhibitor 158 (not shown: Rpn11 block) | TPT1 inh confirm 177 | RNase T1 counter 167
CC(=O)Nc1cccc(NC(=O)Nc2ccc(F)cc2F)c1	TPT1 inhibitor 55 | TPT1 inh confirm inactive | RNase T1 counter inactive
